Measurements: ChEMBL document CHEMBL1221240, “An efficient one-pot synthesis of heterocycle-fused 1,2,3-triazole derivatives as anti-cancer agents” (Bioorg Med Chem Lett, 2010)
≈ marks a conversion by molar mass, not a printed value.

These compounds were tested on K562 (assay: Cytotoxicity against human K562 cells by MTT assay).
Assay type: functional, cell-based
How it was run: (§1)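 In vitro MTT assay on human tumour cells: myeloid leukaemia K562 and HL-60, ovarian carcinoma Skov-3, epidermoid carcinoma A431, and lung adenocarcinoma A549. IC50 is the concentration that lowers optical density of treated cells by 50% relative to untreated cells. Values are means of three independent determinations.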

SMILES	IC50 [µg/mL]
COc1ccc(C(=O)c2nnn3c2NCCC3)cc1	3.4 (≈ 13.2 µM)
CC(=O)c1nnn2c1NCC2	> 200
COc1ccc(C(=O)c2nnn3c2NCC3)cc1	2.8 (≈ 11.5 µM)
O=C(c1ccc(Cl)cc1)c1nnn2c1OCC2	> 200
O=C(c1ccc(Cl)cc1)c1nnn2c1NCCC2	3.2 (≈ 12.2 µM)
Cc1ccc(C(=O)c2nnn3c2NCC3)cc1	9.4 (≈ 41.2 µM)
Cc1ccc(C(=O)c2nnn3c2OCC3)cc1	127 (≈ 554 µM)
O=C(c1ccc(Cl)cc1)c1nnn2c1NCC2	16.1 (≈ 64.7 µM)
O=C(c1ccccc1)c1nnn2c1NCCC2	28.6 (≈ 125 µM)
Cc1ccc(C(=O)c2nnn3c2NCCC3)cc1	1.5 (≈ 6.19 µM)
O=C(c1ccccc1)c1nnn2c1OCC2	> 200
COc1ccc(C(=O)c2nnn3c2OCC3)cc1	1 (≈ 4.08 µM)
O=C(c1ccccc1)c1nnn2c1NCC2	92 (≈ 429 µM)

What follows are compounds tested on SK-OV-3 (assay: Cytotoxicity against human SKOV3 cells by MTT assay).
Assay type: functional, cell-based
How it was run: as §1

SMILES	IC50 [µg/mL]
COc1ccc(C(=O)c2nnn3c2NCCC3)cc1	190 (≈ 736 µM)
CC(=O)c1nnn2c1NCC2	> 200
COc1ccc(C(=O)c2nnn3c2NCC3)cc1	159 (≈ 651 µM)
O=C(c1ccc(Cl)cc1)c1nnn2c1OCC2	8.6 (≈ 34.4 µM)
O=C(c1ccc(Cl)cc1)c1nnn2c1NCCC2	> 200
Cc1ccc(C(=O)c2nnn3c2NCC3)cc1	> 200
Cc1ccc(C(=O)c2nnn3c2OCC3)cc1	8.5 (≈ 37.1 µM)
O=C(c1ccc(Cl)cc1)c1nnn2c1NCC2	> 200
O=C(c1ccccc1)c1nnn2c1NCCC2	> 200
Cc1ccc(C(=O)c2nnn3c2NCCC3)cc1	124 (≈ 512 µM)
O=C(c1ccccc1)c1nnn2c1OCC2	66.1 (≈ 307 µM)
COc1ccc(C(=O)c2nnn3c2OCC3)cc1	9.6 (≈ 39.1 µM)
O=C(c1ccccc1)c1nnn2c1NCC2	> 200

What follows are compounds tested on HL-60 (assay: Cytotoxicity against human HL60 cells by MTT assay).
Assay type: functional, cell-based
How it was run: as §1

SMILES	IC50 [µg/mL]
COc1ccc(C(=O)c2nnn3c2NCCC3)cc1	> 200
CC(=O)c1nnn2c1NCC2	> 200
COc1ccc(C(=O)c2nnn3c2NCC3)cc1	> 200
O=C(c1ccc(Cl)cc1)c1nnn2c1OCC2	6.5 (≈ 26 µM)
O=C(c1ccc(Cl)cc1)c1nnn2c1NCCC2	> 200
Cc1ccc(C(=O)c2nnn3c2NCC3)cc1	> 200
Cc1ccc(C(=O)c2nnn3c2OCC3)cc1	13.7 (≈ 59.8 µM)
O=C(c1ccc(Cl)cc1)c1nnn2c1NCC2	> 200
O=C(c1ccccc1)c1nnn2c1NCCC2	> 200
Cc1ccc(C(=O)c2nnn3c2NCCC3)cc1	> 200
O=C(c1ccccc1)c1nnn2c1OCC2	17.2 (≈ 79.9 µM)
COc1ccc(C(=O)c2nnn3c2OCC3)cc1	21.1 (≈ 86 µM)
O=C(c1ccccc1)c1nnn2c1NCC2	> 200

What follows are compounds tested on A-431 (assay: Cytotoxicity against human A431 cells by MTT assay).
Assay type: functional, cell-based
How it was run: as §1

SMILES	IC50 [µg/mL]
COc1ccc(C(=O)c2nnn3c2NCCC3)cc1	64.4 (≈ 249 µM)
CC(=O)c1nnn2c1NCC2	> 200
COc1ccc(C(=O)c2nnn3c2NCC3)cc1	> 200
O=C(c1ccc(Cl)cc1)c1nnn2c1OCC2	3.8 (≈ 15.2 µM)
O=C(c1ccc(Cl)cc1)c1nnn2c1NCCC2	> 200
Cc1ccc(C(=O)c2nnn3c2NCC3)cc1	> 200
Cc1ccc(C(=O)c2nnn3c2OCC3)cc1	12.7 (≈ 55.4 µM)
O=C(c1ccc(Cl)cc1)c1nnn2c1NCC2	57.6 (≈ 232 µM)
O=C(c1ccccc1)c1nnn2c1NCCC2	> 200
Cc1ccc(C(=O)c2nnn3c2NCCC3)cc1	> 200
O=C(c1ccccc1)c1nnn2c1OCC2	10.8 (≈ 50.2 µM)
COc1ccc(C(=O)c2nnn3c2OCC3)cc1	1.9 (≈ 7.75 µM)
O=C(c1ccccc1)c1nnn2c1NCC2	> 200

These compounds were tested on A549 (assay: Cytotoxicity against human A549 cells by MTT assay).
Assay type: functional, cell-based
How it was run: as §1

SMILES	IC50 [µg/mL]
COc1ccc(C(=O)c2nnn3c2NCCC3)cc1	> 200
CC(=O)c1nnn2c1NCC2	> 200
COc1ccc(C(=O)c2nnn3c2NCC3)cc1	> 200
O=C(c1ccc(Cl)cc1)c1nnn2c1OCC2	42 (≈ 168 µM)
O=C(c1ccc(Cl)cc1)c1nnn2c1NCCC2	> 200
Cc1ccc(C(=O)c2nnn3c2NCC3)cc1	> 200
Cc1ccc(C(=O)c2nnn3c2OCC3)cc1	79 (≈ 345 µM)
O=C(c1ccc(Cl)cc1)c1nnn2c1NCC2	> 200
O=C(c1ccccc1)c1nnn2c1NCCC2	> 200
Cc1ccc(C(=O)c2nnn3c2NCCC3)cc1	> 200
O=C(c1ccccc1)c1nnn2c1OCC2	78 (≈ 362 µM)
COc1ccc(C(=O)c2nnn3c2OCC3)cc1	58 (≈ 237 µM)
O=C(c1ccccc1)c1nnn2c1NCC2	> 200

The compounds below were run on HepG2 (assay: Cytotoxicity against human HepG2 cells by MTT assay).
Assay type: functional, cell-based

SMILES	IC50 [µg/mL]
COc1ccc(C(=O)c2nnn3c2NCCC3)cc1	> 200
CC(=O)c1nnn2c1NCC2	> 200
COc1ccc(C(=O)c2nnn3c2NCC3)cc1	> 200
O=C(c1ccc(Cl)cc1)c1nnn2c1OCC2	> 200
O=C(c1ccc(Cl)cc1)c1nnn2c1NCCC2	> 200
Cc1ccc(C(=O)c2nnn3c2NCC3)cc1	> 200
Cc1ccc(C(=O)c2nnn3c2OCC3)cc1	198 (≈ 864 µM)
O=C(c1ccc(Cl)cc1)c1nnn2c1NCC2	> 200
O=C(c1ccccc1)c1nnn2c1NCCC2	> 200
Cc1ccc(C(=O)c2nnn3c2NCCC3)cc1	> 200
O=C(c1ccccc1)c1nnn2c1OCC2	> 200
COc1ccc(C(=O)c2nnn3c2OCC3)cc1	> 200
O=C(c1ccccc1)c1nnn2c1NCC2	> 200
